# Reference: ChEMBL document CHEMBL4371030, “Synthesis and antitumor activity of biotinylated camptothecin derivatives as potent cytotoxic agents” (Bioorg Med Chem Lett, 2019)
# What was measured:
# Format in all cases: functional, cell-based
# SMMC-7721 = experiment: Cytotoxicity against human SMMC7721 cells after 48 hrs by MTT assay; conditions: SMMC-7721, 48 h
# In short: (§1)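 MTT viability read-out on a human tumour panel: HL-60 leukaemia, SMMC-7721 hepatoma, A-549 lung, MCF-7 breast and SW480 colon carcinoma. Camptothecin and cisplatin were run alongside as positive controls. Potency is reported as the half-maximal inhibitory concentration (IC50) in μmol L-1.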
# SW480 = experiment: Cytotoxicity against human SW480 cells after 48 hrs by MTT assay; conditions: SW480, 48 h; in short: as §1
# A549 = experiment: Cytotoxicity against human A549 cells after 48 hrs by MTT assay; conditions: A549, 48 h; in short: as §1
# MCF7 = experiment: Cytotoxicity against human MCF7 cells after 48 hrs by MTT assay; conditions: MCF7, 48 h; in short: as §1
# HL-60 = experiment: Cytotoxicity against human HL60 cells after 48 hrs by MTT assay; conditions: HL-60, 48 h; in short: as §1
SMILES,IC50 (SMMC-7721) [µM],IC50 (SW480) [µM],IC50 (A549) [µM],IC50 (MCF7) [µM],IC50 (HL-60) [µM]
CC[C@@]1(O)C(=O)OCc2c1cc1n(c2=O)Cc2cc3cc(OC(=O)CCCCCNC(=O)CCCC[C@@H]4SC[C@@H]5NC(=O)N[C@@H]54)ccc3nc2-1,1.85,0.45,0.75,0.34,1.14
CC[C@@]1(OCc2cn(CCOCCOCCNC(=O)CCCC[C@@H]3SC[C@@H]4NC(=O)N[C@@H]43)nn2)C(=O)OCc2c1cc1n(c2=O)Cc2cc3ccccc3nc2-1,4.77,6.05,3.63,3.47,0.72
CCc1c2c(nc3ccccc13)-c1cc3c(c(=O)n1C2)COC(=O)[C@@]3(CC)OC(=O)CCCC[C@@H]1SC[C@@H]2NC(=O)N[C@@H]21,3.28,8.73,1.14,4.26,1.81
CC[C@@]1(O)C(=O)OCc2c1cc1n(c2=O)Cc2cc3ccccc3nc2-1 [CAMPTOTHECIN],0.45,0.29,,,< 0.064
CC[C@@]1(OC(=O)CCCCCNC(=O)CCCC[C@@H]2SC[C@@H]3NC(=O)N[C@@H]32)C(=O)OCc2c1cc1n(c2=O)Cc2cc3ccccc3nc2-1,15.3,> 40,19.9,21.5,6.57
CC[C@@]1(O)C(=O)OCc2c1cc1n(c2=O)Cc2cc3cc(OC(=O)CCCC[C@@H]4SC[C@@H]5NC(=O)N[C@@H]54)ccc3nc2-1,3.32,0.55,1.23,2.3,3.19
CC[C@@]1(OCc2cn(CCOCCOCCOCCOCCOCCNC(=O)CCCC[C@@H]3SC[C@@H]4NC(=O)N[C@@H]43)nn2)C(=O)OCc2c1cc1n(c2=O)Cc2cc3ccccc3nc2-1,> 40,> 40,> 40,> 40,> 40
CCc1c2c(nc3ccc(OC(=O)CCCC[C@@H]4SC[C@@H]5NC(=O)N[C@@H]54)cc13)-c1cc3c(c(=O)n1C2)COC(=O)[C@]3(O)CC,1.55,0.13,0.52,0.8,3.31
CC[C@@]1(OC(=O)CCCC[C@@H]2SC[C@@H]3NC(=O)N[C@@H]32)C(=O)OCc2c1cc1n(c2=O)Cc2cc3ccccc3nc2-1,7.69,12.5,3.47,18.2,2.3
CCc1c2c(nc3ccccc13)-c1cc3c(c(=O)n1C2)COC(=O)[C@@]3(CC)OCc1cn(CCOCCOCCOCCOCCOCCNC(=O)CCCC[C@@H]2SC[C@@H]3NC(=O)N[C@@H]32)nn1,4.1,0.57,5.18,9.21,4.77
CCc1c2c(nc3ccc(OC(=O)CCCCCNC(=O)CCCC[C@@H]4SC[C@@H]5NC(=O)N[C@@H]54)cc13)-c1cc3c(c(=O)n1C2)COC(=O)[C@]3(O)CC,1.14,1.48,0.23,0.4,0.76
CCc1c2c(nc3ccccc13)-c1cc3c(c(=O)n1C2)COC(=O)[C@@]3(CC)OC(=O)CCCCCNC(=O)CCCC[C@@H]1SC[C@@H]2NC(=O)N[C@@H]21,12.2,16.2,3.08,1.94,0.84
CCc1c2c(nc3ccccc13)-c1cc3c(c(=O)n1C2)COC(=O)[C@@]3(CC)OCc1cn(CCOCCOCCNC(=O)CCCC[C@@H]2SC[C@@H]3NC(=O)N[C@@H]32)nn1,> 40,> 40,> 40,> 40,> 40
